From ChEMBL document CHEMBL5058577, “EUbOPEN Chemogenomics Library 2 (Multiplex)” (2022)

Test system: HEK-293T
Test: Multiplex assay against HEK293T
Format: toxicity, cell-based
Conditions: human
Procedure, shortened: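 On a CQ1 microscope at 37°C and 5% CO2, live cells were imaged after compound addition. They had been stained at seeding with Hoechst33342, BioTracker Green Microtubule Cytoskeleton Dye, MitoTracker Red and Annexin V Alexa Fluor 680. CellPathfinder machine-learning gating assigned cells to Hoechst high-intensity objects or normal cells, normal cells to healthy, pyknosed or fragmented nuclei, and pyknosed cells to mitotic or apoptotic. Tubulin, mitochondrial-mass and membrane-permeability phenotypes are per cents of healthy-nucleus cells.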

[1] = 12 h, 1 µM, compound concentration 1 uM, replicate 1
[2] = 12 h, 1 µM, compound concentration 1 uM, replicate 2
[3] = 12 h, 10 µM, compound concentration 10 uM, replicate 1
[4] = 12 h, 10 µM, compound concentration 10 uM, replicate 2
[5] = 24 h, 1 µM, compound concentration 1 uM, replicate 1
[6] = 24 h, 1 µM, compound concentration 1 uM, replicate 2
[7] = 24 h, 10 µM, compound concentration 10 uM, replicate 1
[8] = 24 h, 10 µM, compound concentration 10 uM, replicate 2
[9] = 48 h, 1 µM, compound concentration 1 uM, replicate 1
[10] = 48 h, 1 µM, compound concentration 1 uM, replicate 2
[11] = 48 h, 10 µM, compound concentration 10 uM, replicate 1
[12] = 48 h, 10 µM, compound concentration 10 uM, replicate 2

## Cl.Clc1ccc2nsnc2c1NC1=NCCN1 [TIZANIDINE HYDROCHLORIDE]
[1]
  Population Apoptotic (%): 39%
  Population Fragmented Nuclei (%): 9%
  Population Healthy Nuclei (%): 80%
  Population Hoechst High Intensity Objects (%): 8%
  Population Membrane Permeable-Phenotype (%): 0%
  Population Mitochondria Different-Phenotype (%): 36%
  Population Mitotic Cells (%): 60%
  Population Normal (%): 91%
  Population Pyknosed Nuclei (%): 9%
  Population Tubulin-Different-Phenotype (%): 26%
  Total Cell Count: 474
[2]
  Population Apoptotic (%): 44%
  Population Fragmented Nuclei (%): 2%
  Population Healthy Nuclei (%): 83%
  Population Hoechst High Intensity Objects (%): 9%
  Population Mitochondria Different-Phenotype (%): 62%
  Population Mitotic Cells (%): 55%
  Population Normal (%): 90%
  Population Pyknosed Nuclei (%): 13%
  Population Tubulin-Different-Phenotype (%): 20%
  Total Cell Count: 373
[3]
  Population Apoptotic (%): 30%
  Population Fragmented Nuclei (%): 9%
  Population Healthy Nuclei (%): 80%
  Population Hoechst High Intensity Objects (%): 6%
  Population Membrane Permeable-Phenotype (%): 0%
  Population Mitochondria Different-Phenotype (%): 45%
  Population Mitotic Cells (%): 70%
  Population Normal (%): 93%
  Population Pyknosed Nuclei (%): 9%
  Population Tubulin-Different-Phenotype (%): 32%
  Total Cell Count: 450
[4]
  Population Apoptotic (%): 46%
  Population Fragmented Nuclei (%): 7%
  Population Healthy Nuclei (%): 79%
  Population Hoechst High Intensity Objects (%): 4%
  Population Mitochondria Different-Phenotype (%): 67%
  Population Mitotic Cells (%): 53%
  Population Normal (%): 95%
  Population Pyknosed Nuclei (%): 13%
  Population Tubulin-Different-Phenotype (%): 27%
  Total Cell Count: 343
[5]
  Population Apoptotic (%): 32%
  Population Fragmented Nuclei (%): 11%
  Population Healthy Nuclei (%): 79%
  Population Hoechst High Intensity Objects (%): 4%
  Population Membrane Permeable-Phenotype (%): 0%
  Population Mitochondria Different-Phenotype (%): 20%
  Population Mitotic Cells (%): 67%
  Population Normal (%): 95%
  Population Pyknosed Nuclei (%): 8%
  Population Tubulin-Different-Phenotype (%): 17%
  Total Cell Count: 597
[6]
  Population Apoptotic (%): 45%
  Population Fragmented Nuclei (%): 10%
  Population Healthy Nuclei (%): 80%
  Population Hoechst High Intensity Objects (%): 5%
  Population Mitochondria Different-Phenotype (%): 38%
  Population Mitotic Cells (%): 54%
  Population Normal (%): 94%
  Population Tubulin-Different-Phenotype (%): 15%
  Total Cell Count: 434
[7]
  Population Apoptotic (%): 32%
  Population Fragmented Nuclei (%): 11%
  Population Healthy Nuclei (%): 78%
  Population Hoechst High Intensity Objects (%): 5%
  Population Membrane Permeable-Phenotype (%): 1%
  Population Mitochondria Different-Phenotype (%): 23%
  Population Mitotic Cells (%): 67%
  Population Normal (%): 94%
  Population Pyknosed Nuclei (%): 9%
  Population Tubulin-Different-Phenotype (%): 18%
  Total Cell Count: 621
[8]
  Population Apoptotic (%): 29%
  Population Fragmented Nuclei (%): 10%
  Population Healthy Nuclei (%): 81%
  Population Hoechst High Intensity Objects (%): 6%
  Population Membrane Permeable-Phenotype (%): 0%
  Population Mitochondria Different-Phenotype (%): 46%
  Population Mitotic Cells (%): 70%
  Population Normal (%): 93%
  Population Pyknosed Nuclei (%): 7%
  Total Cell Count: 443
[9]
  Population Apoptotic (%): 17%
  Population Fragmented Nuclei (%): 16%
  Population Healthy Nuclei (%): 77%
  Population Hoechst High Intensity Objects (%): 2%
  Population Membrane Permeable-Phenotype (%): 3%
  Population Mitochondria Different-Phenotype (%): 13%
  Population Mitotic Cells (%): 82%
  Population Normal (%): 97%
  Population Pyknosed Nuclei (%): 6%
  Population Tubulin-Different-Phenotype (%): 10%
  Total Cell Count: 1005
[10]
  Population Apoptotic (%): 33%
  Population Fragmented Nuclei (%): 14%
  Population Healthy Nuclei (%): 79%
  Population Hoechst High Intensity Objects (%): 3%
  Population Membrane Permeable-Phenotype (%): 1%
  Population Mitochondria Different-Phenotype (%): 19%
  Population Mitotic Cells (%): 66%
  Population Normal (%): 96%
  Population Tubulin-Different-Phenotype (%): 7%
  Total Cell Count: 661
[11]
  Population Apoptotic (%): 24%
  Population Fragmented Nuclei (%): 19%
  Population Healthy Nuclei (%): 74%
  Population Hoechst High Intensity Objects (%): 3%
  Population Membrane Permeable-Phenotype (%): 1%
  Population Mitochondria Different-Phenotype (%): 13%
  Population Mitotic Cells (%): 75%
  Population Normal (%): 96%
  Population Pyknosed Nuclei (%): 5%
  Population Tubulin-Different-Phenotype (%): 10%
  Total Cell Count: 995
[12]
  Population Apoptotic (%): 25%
  Population Fragmented Nuclei (%): 13%
  Population Healthy Nuclei (%): 81%
  Population Hoechst High Intensity Objects (%): 5%
  Population Mitochondria Different-Phenotype (%): 23%
  Population Normal (%): 94%
  Population Pyknosed Nuclei (%): 4%
  Population Tubulin-Different-Phenotype (%): 19%
  Total Cell Count: 600
